Experiments:
Format in all cases: functional
Escherichia coli [1] = assay: Minimum inhibitory concentration was measured against Escherichia coli A 20507
Escherichia coli [2] = assay: Minimum inhibitory concentration was measured against Escherichia coli A 20507, in combination with Kanamycin A at 8 ug/mL concentration
How it was run: (§1)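 The value is the minimum inhibitory concentration of kanamycin A, in µg/mL, against the listed strain. Strains are designated by their inactivating enzyme, e.g. aminoglycoside 3'-phosphotransferase II producers.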

Escherichia coli [3] = assay: Minimum inhibitory concentration was measured against Escherichia coli A 20507, in combination with Kanamycin A at specified concentration; how it was run: as §1
Escherichia coli [4] = assay: Minimum inhibitory concentration was measured against Escherichia coli A 20665
Escherichia coli [5] = assay: Minimum inhibitory concentration was measured against Escherichia coli A 20665, in combination with Kanamycin A at 8 ug/mL concentration; how it was run: as §1
Escherichia coli [6] = assay: Minimum inhibitory concentration was measured against Escherichia coli A 20665, in combination with Kanamycin A at specified concentration; how it was run: as §1
Escherichia coli [7] = assay: Minimum inhibitory concentration was measured against Escherichia coli A 9632
Escherichia coli [8] = assay: Minimum inhibitory concentration was measured against Escherichia coli A 9632, in combination with Kanamycin A at 8 ug/mL concentration; how it was run: as §1
Escherichia coli [9] = assay: Minimum inhibitory concentration was measured against Escherichia coli A 9632, in combination with Kanamycin A at specified concentration; how it was run: as §1
Pseudomonas aeruginosa [10] = assay: Minimum inhibitory concentration was measured against Pseudomonas aeruginosa A 20653 in combination with Kanamycin A at specified concentration.; how it was run: as §1
Pseudomonas aeruginosa [11] = assay: Minimum inhibitory concentration was measured against Pseudomonas aeruginosa A 20653, in combination with Kanamycin A at 8 ug/mL concentration; how it was run: as §1
Pseudomonas aeruginosa [12] = assay: Minimum inhibitory concentration was measured against Pseudomonas aeruginosa A 20653
Providencia rettgeri [13] = assay: Minimum inhibitory concentration was measured against Proteus rettgeri A 9637, in combination with Kanamycin A at 8 ug/mL concentration; how it was run: as §1
Providencia rettgeri [14] = assay: Minimum inhibitory concentration was measured against Proteus rettgeri A 9637, in combination with Kanamycin A at specified concentration.; how it was run: as §1
Pseudomonas aeruginosa [15] = assay: Minimum inhibitory concentration was measured against Pseudomonas aeruginosa A 20357, in combination with Kanamycin A at specified concentration.; how it was run: as §1
Providencia rettgeri [16] = assay: Minimum inhibitory concentration was measured against Proteus rettgeri A 21615
Providencia rettgeri [17] = assay: Minimum inhibitory concentration was measured against Proteus rettgeri A 21615, in combination with Kanamycin A at 8 ug/mL concentration; how it was run: as §1
Providencia rettgeri [18] = assay: Minimum inhibitory concentration was measured against Proteus rettgeri A 21615, in combination with Kanamycin A at specified concentration.; how it was run: as §1
Providencia rettgeri [19] = assay: Minimum inhibitory concentration was measured against Proteus rettgeri A 9637
Pseudomonas aeruginosa [20] = assay: Minimum inhibitory concentration was measured against Pseudomonas aeruginosa A 20357, in combination with Kanamycin A at 8 ug/mL concentration; how it was run: as §1
Pseudomonas aeruginosa [21] = assay: Minimum inhibitory concentration was measured against Pseudomonas aeruginosa A 20357
Escherichia coli [22] = assay: Minimum inhibitory concentration was measured against Escherichia coli A 20507, in combination with Kanamycin A at 32 ug/mL concentration
How it was run: (§2)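 Kanamycin A was serially diluted in Mueller-Hinton broth with each epimino derivative held at a fixed 32 µg/mL (8 µg/mL also run). The value is the minimum inhibitory concentration of kanamycin A in the combination against Bristol-numbered strains, read for lowering of kanamycin A MIC in resistant strains.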

Pseudomonas aeruginosa [23] = assay: Minimum inhibitory concentration was measured against Pseudomonas aeruginosa A 20653 in combination with Kanamycin A at 32 ug/mL concentration; how it was run: as §2
Pseudomonas aeruginosa [24] = assay: Minimum inhibitory concentration was measured against Pseudomonas aeruginosa A 20357, in combination with Kanamycin A at 32 ug/mL concentration; how it was run: as §2
Providencia rettgeri [25] = assay: Minimum inhibitory concentration was measured against Proteus rettgeri A 21615, in combination with Kanamycin A at 32 ug/mL concentration; how it was run: as §2
Escherichia coli [26] = assay: Minimum inhibitory concentration was measured against Escherichia coli A 20665, in combination with Kanamycin A at 32 ug/mL concentration; how it was run: as §2
Providencia rettgeri [27] = assay: Minimum inhibitory concentration was measured against Proteus rettgeri A 9637, in combination with Kanamycin A at 32 ug/mL concentration; how it was run: as §2

Measured: MIC

NCC1OC(OC2C(N)CC(N)C(OC3OC(CO)C(O)C4NC34)C2O)C(N)C(O)C1O (stereo unspecified)
63 µg/mL: Escherichia coli [7] | Providencia rettgeri [17] | Providencia rettgeri [18]
125 µg/mL: Escherichia coli [2] | Escherichia coli [3]
1 µg/mL: Escherichia coli [8] | Escherichia coli [9]
4 µg/mL: Pseudomonas aeruginosa [15] | Pseudomonas aeruginosa [20]
0.5 µg/mL: Providencia rettgeri [13] | Providencia rettgeri [14]
not listed: Escherichia coli [22] | Pseudomonas aeruginosa [23] | Pseudomonas aeruginosa [24] | Providencia rettgeri [25] | Escherichia coli [26] | Providencia rettgeri [27]
> 125 µg/mL: all other assays above

NCC1OC(OC2C(N)CC(N)C(O)C2O)C2NC2C1O (stereo unspecified)
> 125 µg/mL: Escherichia coli [1]
32 µg/mL: Escherichia coli [3]
63 µg/mL: Escherichia coli [2]

NCC1OC(OC2C(NC(=O)OCc3ccccc3)CC(N)C(O)C2O)C(N)C(O)C1O (stereo unspecified)
125 µg/mL: Escherichia coli [22] | Escherichia coli [2] | Providencia rettgeri [25] | Providencia rettgeri [17]
2 µg/mL: Escherichia coli [8]
4 µg/mL: Pseudomonas aeruginosa [24] | Pseudomonas aeruginosa [20]
1 µg/mL: Providencia rettgeri [13] | Providencia rettgeri [27]
not listed: Escherichia coli [3] | Escherichia coli [6] | Escherichia coli [9] | Pseudomonas aeruginosa [10] | Providencia rettgeri [14] | Pseudomonas aeruginosa [15] | Providencia rettgeri [18]
> 125 µg/mL: all other assays above

NCC1OC(OC2C(NC(=O)OCc3ccccc3)CC(N)C(O)C2O)C2NC2C1O (stereo unspecified)
125 µg/mL: Escherichia coli [4] | Escherichia coli [7]
> 125 µg/mL: Escherichia coli [1] | Escherichia coli [2] | Escherichia coli [5] | Escherichia coli [6] | Pseudomonas aeruginosa [10] | Pseudomonas aeruginosa [11] | Pseudomonas aeruginosa [12] | Providencia rettgeri [16] | Providencia rettgeri [17] | Providencia rettgeri [19] | Pseudomonas aeruginosa [21]
63 µg/mL: Escherichia coli [3] | Providencia rettgeri [18]

NCC1OC(OC2C(N)CC(N)C(OC3OC(CO)C(O)C(N)C3O)C2O)C2NC2C1O (stereo unspecified)
0.25 µg/mL: Escherichia coli [8]
0.5 µg/mL: Providencia rettgeri [13] | Providencia rettgeri [14]
8 µg/mL: Escherichia coli [7]
4 µg/mL: Pseudomonas aeruginosa [15] | Pseudomonas aeruginosa [20]
16 µg/mL: Providencia rettgeri [19]
125 µg/mL: Escherichia coli [1] | Escherichia coli [2] | Escherichia coli [3] | Escherichia coli [4] | Pseudomonas aeruginosa [12] | Providencia rettgeri [17] | Providencia rettgeri [18] | Pseudomonas aeruginosa [21]
> 125 µg/mL: Escherichia coli [5] | Escherichia coli [6] | Pseudomonas aeruginosa [10] | Pseudomonas aeruginosa [11] | Providencia rettgeri [16]

NCC1OC(OC2C(NC(=O)OCc3ccccc3)CC(N)C(O)C2OC2O[C@H](CO)[C@@H](O)[C@H]2O)C2NC2C1O (stereo partly specified)
1 µg/mL: Escherichia coli [8] | Escherichia coli [9]
0.5 µg/mL: Providencia rettgeri [13] | Providencia rettgeri [14]
125 µg/mL: Escherichia coli [2] | Providencia rettgeri [17] | Providencia rettgeri [18]
63 µg/mL: Escherichia coli [3]
4 µg/mL: Pseudomonas aeruginosa [15] | Pseudomonas aeruginosa [20]
not listed: Escherichia coli [22] | Pseudomonas aeruginosa [23] | Pseudomonas aeruginosa [24] | Providencia rettgeri [25] | Escherichia coli [26] | Providencia rettgeri [27]
> 125 µg/mL: all other assays above

NC[C@H]1O[C@H](O[C@H]2[C@H](O)[C@@H](O[C@H]3O[C@H](CO)[C@@H](O)[C@H](N)[C@H]3O)[C@H](N)C[C@@H]2N)[C@H](O)[C@@H](O)[C@@H]1O [KANAMYCIN]
2 µg/mL: Escherichia coli [7]
> 125 µg/mL: Escherichia coli [1] | Escherichia coli [4] | Pseudomonas aeruginosa [12]
≤ 0.25 µg/mL: Providencia rettgeri [19]
125 µg/mL: Providencia rettgeri [16]

Source: ChEMBL document CHEMBL1121523, “Aminoglycoside antibiotics. 3. Epimino derivatives of neamine, ribostamycin, and kanamycin B” (1980)
